In ChEMBL document CHEMBL1132996, “Derivatives of (R)-1,11-methyleneaporphine: synthesis, structure, and interactions with G-protein coupled receptors” (J Med Chem, 2000):

Experiments:
[1] = target: T1, 5-hydroxytryptamine receptor 7 (Rattus norvegicus, UniProt P32305); test: Binding affinity against Rat 5-hydroxytryptamine 7 receptor using [3H]5-HT
[2] = target: T2, 5-hydroxytryptamine receptor 1A (Homo sapiens, UniProt P08908)
T2 sequence (P08908 whole entry): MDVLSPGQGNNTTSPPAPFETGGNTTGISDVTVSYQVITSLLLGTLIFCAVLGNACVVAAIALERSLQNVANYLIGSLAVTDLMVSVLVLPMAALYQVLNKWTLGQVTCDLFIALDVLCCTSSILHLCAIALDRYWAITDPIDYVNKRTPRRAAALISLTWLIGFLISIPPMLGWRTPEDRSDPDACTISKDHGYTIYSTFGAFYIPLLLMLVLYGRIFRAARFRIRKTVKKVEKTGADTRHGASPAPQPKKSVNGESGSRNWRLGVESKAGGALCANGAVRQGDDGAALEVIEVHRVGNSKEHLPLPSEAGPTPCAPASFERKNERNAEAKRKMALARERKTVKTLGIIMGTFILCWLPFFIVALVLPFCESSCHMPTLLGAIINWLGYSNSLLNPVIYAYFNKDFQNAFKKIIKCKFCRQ

D(2) dopamine receptor [3] = target: T3, D(2) dopamine receptor (Homo sapiens, UniProt P14416); test: Binding affinity was measured on cloned Human D2A Receptor which is labeled by [3H]raclopride
T3 sequence (P14416 whole entry): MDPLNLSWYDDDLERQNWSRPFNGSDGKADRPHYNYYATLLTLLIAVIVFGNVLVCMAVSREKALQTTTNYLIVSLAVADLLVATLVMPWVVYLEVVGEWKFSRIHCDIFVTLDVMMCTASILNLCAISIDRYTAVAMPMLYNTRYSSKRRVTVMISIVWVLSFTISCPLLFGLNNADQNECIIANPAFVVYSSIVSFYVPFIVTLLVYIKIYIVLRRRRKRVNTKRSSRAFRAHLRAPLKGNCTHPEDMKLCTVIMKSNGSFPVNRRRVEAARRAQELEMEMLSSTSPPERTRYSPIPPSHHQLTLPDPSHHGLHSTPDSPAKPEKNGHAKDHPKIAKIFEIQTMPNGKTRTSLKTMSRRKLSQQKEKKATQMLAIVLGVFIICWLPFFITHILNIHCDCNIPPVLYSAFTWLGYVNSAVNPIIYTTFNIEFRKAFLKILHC

[4] = target: T4, 5-hydroxytryptamine receptor 1A (Rattus norvegicus, UniProt P19327); test: Binding affinity was measured on cloned rat 5-hydroxytryptamine 1A receptor which is labeled by [3H]8-OH-DPAT
T4 sequence (P19327 whole entry): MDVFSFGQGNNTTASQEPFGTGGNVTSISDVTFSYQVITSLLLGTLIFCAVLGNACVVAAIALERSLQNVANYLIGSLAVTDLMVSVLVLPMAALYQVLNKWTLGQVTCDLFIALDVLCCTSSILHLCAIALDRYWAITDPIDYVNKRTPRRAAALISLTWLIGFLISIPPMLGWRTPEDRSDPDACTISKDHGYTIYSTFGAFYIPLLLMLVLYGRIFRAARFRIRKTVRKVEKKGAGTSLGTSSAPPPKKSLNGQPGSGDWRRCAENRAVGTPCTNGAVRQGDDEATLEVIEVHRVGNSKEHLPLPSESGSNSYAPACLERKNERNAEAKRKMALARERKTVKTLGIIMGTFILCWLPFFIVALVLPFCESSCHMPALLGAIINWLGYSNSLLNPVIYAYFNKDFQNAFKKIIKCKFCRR

[5] = target: T1, 5-hydroxytryptamine receptor 7; test: Displacement of [3H]5-HT from over-expressed rat 5-hydroxytryptamine 7 receptor
How it was run: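 Cloned rat 5-HT7 receptor in CHO or Sf9 cell membranes, in 50 mM Tris-HCl, 4 mM MgCl2, 1 mM EDTA, pH 7.4; 30-40 pM receptor. Competition against 0.8 nM [3H]5-HT, 60 min at 30 °C. Nonspecific binding defined with 10 μM methiothepin. Filtration, scintillation counting. Ki by nonlinear regression, mean ± SE of 2–3 experiments.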

D(2) dopamine receptor [6] = target: T3, D(2) dopamine receptor; test: Displacement of [3H]raclopride from human Dopamine receptor D2A
How it was run: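 Cloned human D2A receptor expressed in mouse fibroblast Ltk- cell membranes. Competition against [3H]raclopride binding, following an earlier method. Ki by nonlinear regression, mean ± SE of 2–3 experiments.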

[7] = target: T2, 5-hydroxytryptamine receptor 1A; test: Binding affinity was measured on cloned human 5-hydroxytryptamine 1A receptor which is labeled by [3H]8-OH-DPAT
How it was run: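 Membranes from CHO cells expressing cloned human 5-HT1A receptor, in 50 mM Tris-HCl, 4 mM MgCl2, pH 7.4; about 40 pM receptor. Competition against 1 nM [3H]8-OH-DPAT, 60 min at 30 °C. Nonspecific binding defined with 10 μM WAY-100635. Filtration, liquid scintillation counting. Ki by nonlinear regression, mean ± SE of 2–3 experiments.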

T1 sequence (P32305 whole entry): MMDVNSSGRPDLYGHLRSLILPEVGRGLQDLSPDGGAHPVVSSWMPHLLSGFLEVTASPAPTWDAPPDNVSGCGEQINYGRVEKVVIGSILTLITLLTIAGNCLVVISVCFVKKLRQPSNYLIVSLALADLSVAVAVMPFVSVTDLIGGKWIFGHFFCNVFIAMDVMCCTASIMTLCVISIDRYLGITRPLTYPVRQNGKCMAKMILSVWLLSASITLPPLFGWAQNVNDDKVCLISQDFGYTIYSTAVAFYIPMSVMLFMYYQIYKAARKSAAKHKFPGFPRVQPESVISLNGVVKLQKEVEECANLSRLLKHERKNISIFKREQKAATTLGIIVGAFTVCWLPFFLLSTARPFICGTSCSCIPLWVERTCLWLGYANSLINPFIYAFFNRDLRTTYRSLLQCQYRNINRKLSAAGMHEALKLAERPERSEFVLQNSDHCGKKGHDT

Row | SMILES | Ki [2] [nM] | Ki (D(2) dopamine receptor [3]) [nM] | Ki [4] [nM] | Ki [5] [nM] | Ki (D(2) dopamine receptor [6]) [nM] | Ki [7] [nM] | Ki [1] [nM]
1 | NCCc1c[nH]c2ccc(C(N)=O)cc12 |  |  |  |  |  |  | 0.029
2 | CCCN(CCC)[C@H]1CCc2c(F)ccc(O)c2C1 | 87 | 3760 |  |  |  |  | 3180
3 | CCCN(CCC)[C@@H]1CCc2cccc(O)c2C1 |  |  |  |  |  |  | 8.81
4 | Cc1cccc2c1-c1cccc3c1[C@@H](C2)N(C)CC3 | 14.4 |  |  |  |  |  | 38.3
5 | CCO[C@@]1(CC)c2cccc3c2-c2c1ccc1c2[C@@H](C3)N(C)CC1 |  |  |  | 3.05 | 24.5 | 19.1 | 
6 | CCO[C@]1(CC)c2cccc3c2-c2c1ccc1c2[C@@H](C3)N(C)CC1 |  |  |  | 25.7 | 70.8 | 1.84 | 
7 | CO[C@@]1(C)c2cccc3c2-c2c1ccc1c2[C@@H](C3)N(C)CC1 |  |  |  | 1.1 | 71 | 16.9 | 
8 | CO[C@]1(C)c2cccc3c2-c2c1ccc1c2[C@@H](C3)N(C)CC1 |  |  |  | 1.1 | 7.1 | 17.3 | 
9 | CN1CCc2cccc3c2[C@H]1Cc1ccc(O)c(O)c1-3 [APOMORPHINE] |  |  |  |  |  |  | 188

Second part, led by results:

Row | Ki [2] [nM] | Ki (D(2) dopamine receptor [3]) [nM] | Ki [4] [nM] | Ki [5] [nM] | Ki (D(2) dopamine receptor [6]) [nM] | Ki [7] [nM] | SMILES | Ki [1] [nM]
10 |  |  | 140 | 291 | 317 |  | CN1CCc2ccc3c4c2[C@H]1Cc1cccc(c1-4)C3=O | 
11 |  |  | 31 | 13.5 | 23.8 |  | CN1CCc2ccc3c4c2[C@H]1Cc1cccc(c1-4)[C@H]3O | 
12 | 31.1 | 39.2 |  |  |  |  | C[C@H]1c2cccc3c2-c2c1ccc1c2[C@@H](C3)N(C)CC1 | 5.6
13 |  |  |  | 1320 | 7980 | 716 | CC(=O)N[C@H]1c2cccc3c2-c2c1ccc1c2[C@@H](C3)N(C)CC1 | 
14 |  |  |  | 18 |  | 355 | CN1CCc2ccc3c4c2[C@H]1Cc1cccc(c1-4)[C@@H]3N | 
15 |  |  | 315 | 27.7 | 182 |  | CN1CCc2ccc3c4c2[C@H]1Cc1cccc(c1-4)[C@@]3(C)O | 
16 |  |  |  | 13.4 | 261 | 142 | CN1CCc2ccc3c4c2[C@H]1Cc1cccc(c1-4)[C@H]3N | 
17 |  |  |  | 538 | 3650 | 204 | CC(=O)N[C@@H]1c2cccc3c2-c2c1ccc1c2[C@@H](C3)N(C)CC1 | 
18 | 5.05 | 19.4 |  |  |  |  | C[C@@H]1c2cccc3c2-c2c1ccc1c2[C@@H](C3)N(C)CC1 | 3.36
19 | 40.7 | 83.2 |  |  |  |  | CN1CCc2ccc3c4c2[C@H]1Cc1cccc(c1-4)C3 | 6.9
20 |  |  | 1210 | 103 | 215 |  | CN1CCc2ccc3c4c2[C@H]1Cc1cccc(c1-4)[C@@H]3O | 
21 |  |  | 61.5 | 4.3 | 26 |  | CN1CCc2ccc3c4c2[C@H]1Cc1cccc(c1-4)[C@]3(C)O | 
